Key:
[1] = Inhibitory potency was evaluated against angiotensin converting enzyme at the pH 7.5; type: ADME
[2] = target: T1, Angiotensin-converting enzyme (Oryctolagus cuniculus, UniProt P12822); test: Inhibition of Angiotensin I converting enzyme from rabbit lungs at pH 7.5
T1 sequence (P12822 whole entry): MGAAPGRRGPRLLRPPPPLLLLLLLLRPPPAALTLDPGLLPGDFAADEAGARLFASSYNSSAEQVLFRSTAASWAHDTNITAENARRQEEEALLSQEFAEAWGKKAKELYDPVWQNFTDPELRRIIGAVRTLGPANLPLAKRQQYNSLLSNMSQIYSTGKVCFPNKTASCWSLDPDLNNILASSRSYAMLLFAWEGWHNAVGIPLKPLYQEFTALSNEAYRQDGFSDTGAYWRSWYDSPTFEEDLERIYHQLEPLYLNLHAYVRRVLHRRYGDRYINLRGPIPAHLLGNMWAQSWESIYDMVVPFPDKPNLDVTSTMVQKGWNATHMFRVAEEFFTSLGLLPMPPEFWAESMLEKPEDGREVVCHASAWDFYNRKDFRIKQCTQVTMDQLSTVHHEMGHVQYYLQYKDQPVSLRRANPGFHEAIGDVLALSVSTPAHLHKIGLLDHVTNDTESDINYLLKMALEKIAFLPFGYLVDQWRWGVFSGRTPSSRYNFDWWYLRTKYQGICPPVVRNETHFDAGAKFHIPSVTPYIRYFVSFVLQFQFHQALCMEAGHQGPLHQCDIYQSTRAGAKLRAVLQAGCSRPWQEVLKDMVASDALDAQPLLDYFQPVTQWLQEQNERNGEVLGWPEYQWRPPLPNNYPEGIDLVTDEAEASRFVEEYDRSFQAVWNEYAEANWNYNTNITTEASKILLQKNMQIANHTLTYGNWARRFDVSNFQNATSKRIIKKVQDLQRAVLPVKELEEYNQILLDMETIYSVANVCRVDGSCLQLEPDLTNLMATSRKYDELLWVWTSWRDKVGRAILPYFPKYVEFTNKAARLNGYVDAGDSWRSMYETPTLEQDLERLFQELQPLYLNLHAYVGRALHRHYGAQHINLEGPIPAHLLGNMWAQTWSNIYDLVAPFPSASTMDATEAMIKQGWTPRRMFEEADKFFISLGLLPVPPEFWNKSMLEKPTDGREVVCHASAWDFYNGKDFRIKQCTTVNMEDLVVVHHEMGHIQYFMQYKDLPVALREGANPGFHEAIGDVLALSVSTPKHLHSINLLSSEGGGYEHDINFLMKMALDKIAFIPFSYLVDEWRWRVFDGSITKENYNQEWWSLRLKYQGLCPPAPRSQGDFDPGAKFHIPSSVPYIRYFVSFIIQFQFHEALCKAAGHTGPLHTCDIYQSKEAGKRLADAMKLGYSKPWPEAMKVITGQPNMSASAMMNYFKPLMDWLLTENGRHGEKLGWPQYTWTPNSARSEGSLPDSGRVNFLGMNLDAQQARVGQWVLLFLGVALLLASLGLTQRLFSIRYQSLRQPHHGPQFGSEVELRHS

[3] = Rate constant was evaluated for the loss of 1 mol of phenol at the pH 7.5 in the presence of Tris buffer; type: ADME
Method in brief: (§1)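 Ester hydrolysis at pH 7.5 and 37 °C in 100 mM Tris or phosphate buffer with 300 mM NaCl, no enzyme. Phenol release (about 1 mM ester) followed at 275 nm, Δε 1375 M⁻¹cm⁻¹. 4-Nitrophenol release (about 10 μM ester) followed at 400 nm, Δε 12500 M⁻¹cm⁻¹. Starting concentrations checked by full hydrolysis in 6 N HCl at 110 °C. First-order rate constants and half-times derived.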

[4] = Rate constant was evaluated for the loss of 1 mol of phenol at the pH 7.5 in the presence of phosphate buffer; type: ADME; method in brief: as §1
[5] = The half-life period was evaluated for the loss of 1 mol of phenol at the pH 7.5 in the presence of Tris buffer; type: ADME; method in brief: as §1
[6] = The half-life period was evaluated for the loss of 1 mol of phenol at the pH 7.5 in the presence of phosphate buffer; type: ADME; method in brief: as §1
[7] = target: T1, Angiotensin-converting enzyme; test: Inhibitory constant was evaluated against Angiotensin I converting enzyme from rabbit lungs
[8] = Half life against hydrolysis at P-N bond; type: ADME
Method in brief: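 P–N cleavage measured in pH 7.5 phosphate buffer at 37 °C. Free Ala-Pro primary amine determined by fluorescamine assay over the hydrolysis time course. Observed rate constant and half-time derived.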

[9] = Inhibitory potency was evaluated against angiotensin converting enzyme at the pH 7.5 in the presence of Tris phosphate buffer, 300 mM in NaCl; type: ADME
[10] = target: T1, Angiotensin-converting enzyme; test: Inhibitory constant was evaluated against Angiotensin I converting enzyme from rabbit lungs at pH 8
[11] = target: T1, Angiotensin-converting enzyme; test: Inhibitory constant was evaluated against Angiotensin I converting enzyme from rabbit lungs at pH 8 in TRIS phosphate/borate buffer
[12] = target: T1, Angiotensin-converting enzyme; test: Binding affinity against Angiotensin I converting enzyme
[13] = Rate constant was evaluated for the loss of 2 mol of phenol at the pH 7.5 in the presence of Tris buffer; type: ADME; method in brief: as §1
[14] = Rate constant was evaluated for the loss of 2 mol of phenol at the pH 7.5 in the presence of phosphate buffer; type: ADME; method in brief: as §1
[15] = The half-life period was evaluated for the loss of 2 mol of phenol at the pH 7.5 in the presence of Tris buffer; type: ADME; method in brief: as §1
[16] = The half-life period was evaluated for the loss of 2 mol of phenol at the pH 7.5 in the presence of phosphate buffer; type: ADME; method in brief: as §1
[17] = target: T1, Angiotensin-converting enzyme; test: Inhibitory activity against Angiotensin I converting enzyme was evaluated

## C[C@H](NP(=O)(Oc1ccccc1)Oc1ccccc1)C(=O)N1CCC[C@H]1C(=O)O
[1]
  half-life: 384 h
[2]
  Ki: 42 µM
[3]
  Rate constant: 0.0013 h⁻¹
[4]
  Rate constant: 0.0012 h⁻¹
[5]
  half-life: 528 h
[6]
  half-life: 576 h

## C[C@H](NP(=O)([O-])[O-])C(=O)N1CCC[C@H]1C(=O)[O-].[K+].[K+].[K+]
[7]
  IC50: 0.7 µM
[2]
  Ki: 0.0014 µM
[8]
  half-life: 2.2 h

## C[C@H](NP(=O)(CCc1ccccc1)Oc1ccccc1)C(=O)N1CCC[C@H]1C(=O)O (stereo partly drawn)
[2]
  Ki: 55 µM
[3]
  Rate constant: 0.0014 h⁻¹
[9]
  half-life: 912 h
[4]
  Rate constant: 0.001 h⁻¹
[5]
  half-life: 504 h
[6]
  half-life: 744 h

## C[C@H](NP(=O)(O)OCc1ccccc1)C(=O)N1CCC[C@H]1C(=O)O
[2]
  Ki: 0.0012 µM

## C[C@H](NP(=O)(O)Oc1ccccc1)C(=O)N1CCC[C@H]1C(=O)O
[2]
  Ki: 0.008 µM
[10]
  IC50: 0.9 µM
[11]
  IC50: 50000 µM

## C[C@H](NP(=O)(O)Oc1ccc([N+](=O)[O-])cc1)C(=O)N1CCC[C@H]1C(=O)O
[12]
  Ki: 0.018 µM
[2]
  Ki: 0.018 µM

## C[C@H](NP(=O)(Oc1ccc([N+](=O)[O-])cc1)Oc1ccc([N+](=O)[O-])cc1)C(=O)N1CCC[C@H]1C(=O)O
[13]
  Rate constant: 0.025 h⁻¹
[14]
  Rate constant: 0.031 h⁻¹
[2]
  Ki: 0.8 µM
[3]
  Rate constant: 0.2 h⁻¹
[9]
  half-life: 4 h
[15]
  half-life: 29 h
[4]
  Rate constant: 0.34 h⁻¹
[5]
  half-life: 3.4 h
[6]
  half-life: 2 h
[16]
  half-life: 22 h

## C[C@H](NP(=O)(O)CCc1ccccc1)C(=O)N1CCC[C@H]1C(=O)O
[2]
  Ki: 0.0005 µM
[17]
  IC50: 0.007 µM

Reference: ChEMBL document CHEMBL1123066, “N alpha-(diphenoxyphosphoryl)-L-alanyl-L-proline, N alpha-[bis (4-nitrophenoxy)phosphoryl]-L-alanyl-L-proline, and N alpha-[ (2-phenylethyl)phenoxyphosphoryl]-L-alanyl-L-proline: releasers of potent inhibitors of angiotensin converting enzyme at physiological pH and temperature” (J Med Chem, 1985)
